Reference: article PMC6606825 (Journal of Ginseng Research, 2018)

Assay: Pharmacokinetics of CK and its metabolite 20
Format: in vivo, healthy Chinese volunteers
Conditions: mean (SD)
Outline: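 Healthy adults given one oral tablet dose fasting (overnight, or 10 h in a crossover food-effect arm); 30 subjects from the 100/200/400 mg groups were pooled with 24 from 200 mg fasting periods. Plasma was stored at −70°C, extracted with MTBE plus internal standards and assayed by LC-MS/MS. Cmax was observed and AUClast calculated by linear trapezoid, each divided by dose. The metabolite/parent ratio was also calculated. Genotyping used Sequenom MassARRAY, and log-transformed values were compared by one-way ANOVA.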

[1] = ABCG2 rs3114018 AA (first line)
[2] = ABCG2 rs3114018 AA (third line)

Ratio 20(S)-PPD/CK Cmax/D (ABCG2 rs2725248 CC): 0.74 (0.83) %
20(S)-PPD AUClast/D [1]: 0.91 (0.71)
20(S)-PPD Cmax/D [1]: 0.03 (0.02)
Ratio 20(S)-PPD/CK AUClast/D [1]: 4.78 (4.26) %
Ratio 20(S)-PPD/CK Cmax/D [1]: 0.96 (0.87) %
20(S)-PPD AUClast/D [2]: 0.88 (0.92)
20(S)-PPD Cmax/D [2]: 0.03 (0.03)
Ratio 20(S)-PPD/CK AUClast/D [2]: 5.73 (8.96) %
Ratio 20(S)-PPD/CK Cmax/D [2]: 1.25 (1.73) %
20(S)-PPD AUClast/D (ABCG2 rs3114018 CA): 0.80 (0.73)
20(S)-PPD Cmax/D (ABCG2 rs3114018 CA): 0.03 (0.03)
Ratio 20(S)-PPD/CK AUClast/D (ABCG2 rs3114018 CA): 3.46 (4.62) %
Ratio 20(S)-PPD/CK Cmax/D (ABCG2 rs3114018 CA): 1.17 (1.94) %
20(S)-PPD AUClast/D (ABCG2 rs6857600 CC): 0.89 (0.83)
20(S)-PPD Cmax/D (ABCG2 rs6857600 CC): 0.03 (0.03)
Ratio 20(S)-PPD/CK AUClast/D (ABCG2 rs6857600 CC): 4.61 (6.81) %
Ratio 20(S)-PPD/CK Cmax/D (ABCG2 rs6857600 CC): 1.26 (1.91) %
20(S)-PPD AUClast/D (ABCG2 rs6857600 TC): 0.65 (0.64)
20(S)-PPD Cmax/D (ABCG2 rs6857600 TC): 0.02 (0.02)
Ratio 20(S)-PPD/CK AUClast/D (ABCG2 rs6857600 TC): 2.91 (3.24) %
Ratio 20(S)-PPD/CK Cmax/D (ABCG2 rs6857600 TC): 0.75 (0.80) %
20(S)-PPD AUClast/D (ABCG2 rs6857600 TT): 0.48 (0.53)
20(S)-PPD Cmax/D (ABCG2 rs6857600 TT): 0.02 (0.02)
Ratio 20(S)-PPD/CK AUClast/D (ABCG2 rs6857600 TT): 4.27 (5.76) %
Ratio 20(S)-PPD/CK Cmax/D (ABCG2 rs6857600 TT): 0.95 (1.30) %
20(S)-PPD AUClast/D (ABCG2 rs12505410 GG): 0.92 (0.62)
20(S)-PPD Cmax/D (ABCG2 rs12505410 GG): 0.03 (0.02)
Ratio 20(S)-PPD/CK AUClast/D (ABCG2 rs12505410 GG): 3.61 (2.83) %
Ratio 20(S)-PPD/CK Cmax/D (ABCG2 rs12505410 GG): 0.90 (0.55) %
20(S)-PPD AUClast/D (ABCG2 rs12505410 GT): 1.00 (0.74)
Ratio 20(S)-PPD/CK AUClast/D (ABCG2 rs12505410 GT): 4.63 (5.21) %
Ratio 20(S)-PPD/CK Cmax/D (ABCG2 rs12505410 GT): 1.36 (2.02) %
20(S)-PPD AUClast/D (ABCG2 rs12505410 TT): 0.63 (0.82)
20(S)-PPD Cmax/D (ABCG2 rs12505410 TT): 0.02 (0.03)
Ratio 20(S)-PPD/CK AUClast/D (ABCG2 rs12505410 TT): 4.03 (7.68) %
Ratio 20(S)-PPD/CK Cmax/D (ABCG2 rs12505410 TT): 0.97 (1.54) %
20(S)-PPD AUClast/D (ABCG2 rs17731799 GG): 0.91 (0.71)
20(S)-PPD Cmax/D (ABCG2 rs17731799 GG): 0.03 (0.02)
Ratio 20(S)-PPD/CK AUClast/D (ABCG2 rs17731799 GG): 4.78 (4.26) %
Ratio 20(S)-PPD/CK Cmax/D (ABCG2 rs17731799 GG): 0.96 (0.87) %
20(S)-PPD AUClast/D (ABCG2 rs17731799 GT): 0.82 (0.77)
20(S)-PPD Cmax/D (ABCG2 rs17731799 GT): 0.03 (0.03)
Ratio 20(S)-PPD/CK AUClast/D (ABCG2 rs17731799 GT): 3.65 (5.14) %
Ratio 20(S)-PPD/CK Cmax/D (ABCG2 rs17731799 GT): 1.28 (2.16) %
20(S)-PPD AUClast/D (ABCG2 rs17731799 TT): 0.80 (0.85)
20(S)-PPD Cmax/D (ABCG2 rs17731799 TT): 0.03 (0.03)
Ratio 20(S)-PPD/CK AUClast/D (ABCG2 rs17731799 TT): 4.76 (7.86) %
Ratio 20(S)-PPD/CK Cmax/D (ABCG2 rs17731799 TT): 1.08 (1.53) %
20(S)-PPD AUClast/D (CFTR rs213950 AG): 0.91 (0.99)
20(S)-PPD Cmax/D (CFTR rs213950 AG): 0.03 (0.04)
Ratio 20(S)-PPD/CK AUClast/D (CFTR rs213950 AG): 4.96 (7.34) %
Ratio 20(S)-PPD/CK Cmax/D (CFTR rs213950 AG): 1.45 (2.26) %
20(S)-PPD AUClast/D (CFTR rs213950 GG): 0.64 (0.54)
20(S)-PPD Cmax/D (CFTR rs213950 GG): 0.02 (0.02)
Ratio 20(S)-PPD/CK AUClast/D (CFTR rs213950 GG): 2.67 (3.18) %
Ratio 20(S)-PPD/CK Cmax/D (CFTR rs213950 GG): 0.64 (0.66) %
20(S)-PPD AUClast/D (CFTR rs213968 CC): 0.64 (0.55)
20(S)-PPD Cmax/D (CFTR rs213968 CC): 0.02 (0.02)
Ratio 20(S)-PPD/CK AUClast/D (CFTR rs213968 CC): 2.81 (3.33) %
Ratio 20(S)-PPD/CK Cmax/D (CFTR rs213968 CC): 0.65 (0.69) %
20(S)-PPD AUClast/D (CFTR rs213968 CT): 0.90 (0.98)
20(S)-PPD Cmax/D (CFTR rs213968 CT): 0.03 (0.04)
Ratio 20(S)-PPD/CK AUClast/D (CFTR rs213968 CT): 4.70 (7.26) %
Ratio 20(S)-PPD/CK Cmax/D (CFTR rs213968 CT): 1.40 (2.23) %
20(S)-PPD AUClast/D (CFTR rs213968 TT): 0.97 (0.49)
20(S)-PPD Cmax/D (CFTR rs213968 TT): 0.04 (0.02)
Ratio 20(S)-PPD/CK AUClast/D (CFTR rs213968 TT): 5.87 (7.37) %
Ratio 20(S)-PPD/CK Cmax/D (CFTR rs213968 TT): 1.40 (1.51) %
20(S)-PPD AUClast/D (CFTR rs213976 GG): 1.12 (0.43)
20(S)-PPD Cmax/D (CFTR rs213976 GG): 0.04 (0.02)
Ratio 20(S)-PPD/CK AUClast/D (CFTR rs213976 GG): 7.39 (8.42) %
Ratio 20(S)-PPD/CK Cmax/D (CFTR rs213976 GG): 1.68 (1.73) %
20(S)-PPD AUClast/D (CFTR rs213976 GT): 0.83 (0.78)
20(S)-PPD Cmax/D (CFTR rs213976 GT): 0.03 (0.03)
Ratio 20(S)-PPD/CK AUClast/D (CFTR rs213976 GT): 4.01 (4.96) %
Ratio 20(S)-PPD/CK Cmax/D (CFTR rs213976 GT): 1.32 (2.08) %
20(S)-PPD AUClast/D (CFTR rs213976 TT): 0.74 (0.87)
20(S)-PPD Cmax/D (CFTR rs213976 TT): 0.02 (0.03)
Ratio 20(S)-PPD/CK AUClast/D (CFTR rs213976 TT): 3.63 (6.72) %
Ratio 20(S)-PPD/CK Cmax/D (CFTR rs213976 TT): 0.81 (1.29) %
20(S)-PPD AUClast/D (CFTR rs1042077 GG): 0.97 (0.49)
20(S)-PPD Cmax/D (CFTR rs1042077 GG): 0.04 (0.02)
Ratio 20(S)-PPD/CK AUClast/D (CFTR rs1042077 GG): 5.87 (7.37) %
Ratio 20(S)-PPD/CK Cmax/D (CFTR rs1042077 GG): 1.40 (1.51) %
20(S)-PPD AUClast/D (CFTR rs1042077 GT): 0.92 (0.99)
20(S)-PPD Cmax/D (CFTR rs1042077 GT): 0.03 (0.04)
Ratio 20(S)-PPD/CK AUClast/D (CFTR rs1042077 GT): 4.85 (7.37) %
Ratio 20(S)-PPD/CK Cmax/D (CFTR rs1042077 GT): 1.44 (2.26) %
20(S)-PPD AUClast/D (CFTR rs1042077 TT): 0.68 (0.55)
20(S)-PPD Cmax/D (CFTR rs1042077 TT): 0.02 (0.02)
Ratio 20(S)-PPD/CK AUClast/D (CFTR rs1042077 TT): 2.95 (3.37) %
Ratio 20(S)-PPD/CK Cmax/D (CFTR rs1042077 TT): 0.68 (0.70) %
20(S)-PPD AUClast/D (CFTR rs2106155 AA): 1.09 (0.41)
20(S)-PPD Cmax/D (CFTR rs2106155 AA): 0.04 (0.02)
Ratio 20(S)-PPD/CK AUClast/D (CFTR rs2106155 AA): 7.22 (7.81) %
Ratio 20(S)-PPD/CK Cmax/D (CFTR rs2106155 AA): 1.67 (1.60) %
20(S)-PPD AUClast/D (CFTR rs2106155 CA): 0.88 (0.82)
20(S)-PPD Cmax/D (CFTR rs2106155 CA): 0.04 (0.03)
Ratio 20(S)-PPD/CK AUClast/D (CFTR rs2106155 CA): 4.03 (5.36) %
Ratio 20(S)-PPD/CK Cmax/D (CFTR rs2106155 CA): 1.39 (2.26) %
Compound: CC(C)=CCC[C@](C)(O)[C@H]1CC[C@]2(C)[C@@H]1[C@H](O)C[C@@H]1[C@@]3(C)CC[C@H](O)C(C)(C)[C@@H]3CC[C@]12C [20(S)-PPD, 20(S)-protopanaxadiol]
